Active and inactive are the calls of the source. The calls are words filed in the database; no cut-off is given here.
Columns and labels:
[1] = system: HeLa; assay: Antiproliferative activity against human HeLa cells by SRB assay; type: functional, cell-based
In short: (§1)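 SRB assay in HeLa cells, IC50 from concentration-response; three independent experiments, each in triplicate, reported with standard deviation.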

[2] = system: HeLa; assay: Ratio of taccalonolide AM IC50 to compound IC50 for human HeLa cells by SRB assay; type: functional
[3] = system: HeLa; assay: Ratio of taccalonolide A IC50 to compound IC50 for human HeLa cells by SRB assay; type: functional
[4] = system: Mus musculus; assay: Toxicity in human MDA-MB-231 cells xenografted nu/nu mouse assessed as weight loss at 0.25 mg/kg, ip on days 0 and 3 measured on day 17; type: organism-based; set-up: dose 0.25 mg/kg, route intraperitoneal; conditions: in vivo
In short: (§2)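 MDA-MB-231 tumor fragments implanted bilaterally in female nu/nu mice; randomized groups of 5, dosing started at mean tumor size 134 mm3. Compound given ip at 0.25 mg/kg on days 0 and 3, from a 1.25 mg/mL EtOH stock diluted at least 1:10 in 200 µL PBS. Tumor volume and body weight recorded 2-3 times weekly; 10 tumors averaged, with standard error.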

[5] = system: Mus musculus; assay: Toxicity in human MDA-MB-231 cells xenografted nu/nu mouse assessed as mortality at 0.375 mg/kg, ip on days 0 and 3 measured on day 8 to day 11; type: organism-based; set-up: dose 0.375 mg/kg, route intraperitoneal; conditions: in vivo
In short: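 Female nu/nu mice with bilateral MDA-MB-231 tumor fragment implants, groups of 5. Two doses were given on days 0 and 3, starting when mean tumor size was 134 mm3. Stock in 100% EtOH (1.25 mg/mL) was diluted at least 1:10 in 200 µL PBS just before ip injection. Mice were checked daily during dosing, weighed 2-3 times weekly, and scored for lethality after the last dose.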

[6] = system: MDA-MB-231; assay: Antitumor activity against human MDA-MB-231 cells xenografted in nu/nu mouse assessed as tumor growth inhibition at 0.25 mg/kg, ip on days 0 and 3 measured after 17 days; type: functional, organism-based; set-up: dose 0.25 mg/kg; in short: as §2
[7] = system: HeLa; assay: Stabilization of microtubules in interphase human HeLa cells at 4 nM after 18 hrs by immunofluorescence microscopy; type: cell-based
In short: (§3)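 Interphase HeLa cells exposed to compound or EtOH vehicle for 18 h. Microtubules stained with a β-tubulin antibody and imaged by fluorescence microscopy.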

[8] = molecular target: T1, Tubulin (Sus scrofa) (UniProt P02554+P02550); assay: Binding affinity to purified porcine brain tubulin at 0.7 uM by turbidimetry
T1 sequence (P02550 whole entry, looked up): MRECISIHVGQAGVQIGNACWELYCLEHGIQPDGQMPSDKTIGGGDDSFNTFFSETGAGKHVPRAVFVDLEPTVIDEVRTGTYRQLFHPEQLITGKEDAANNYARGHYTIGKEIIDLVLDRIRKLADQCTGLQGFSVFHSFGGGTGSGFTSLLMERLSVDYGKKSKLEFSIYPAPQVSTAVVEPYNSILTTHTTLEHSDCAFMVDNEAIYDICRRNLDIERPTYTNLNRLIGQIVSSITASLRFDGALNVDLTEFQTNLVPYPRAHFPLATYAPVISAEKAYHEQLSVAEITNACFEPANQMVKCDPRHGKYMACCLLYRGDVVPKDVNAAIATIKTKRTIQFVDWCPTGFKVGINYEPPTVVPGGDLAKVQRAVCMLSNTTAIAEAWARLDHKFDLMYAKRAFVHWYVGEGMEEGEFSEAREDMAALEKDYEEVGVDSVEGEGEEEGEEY
T1 sequence (P02554 whole entry, looked up): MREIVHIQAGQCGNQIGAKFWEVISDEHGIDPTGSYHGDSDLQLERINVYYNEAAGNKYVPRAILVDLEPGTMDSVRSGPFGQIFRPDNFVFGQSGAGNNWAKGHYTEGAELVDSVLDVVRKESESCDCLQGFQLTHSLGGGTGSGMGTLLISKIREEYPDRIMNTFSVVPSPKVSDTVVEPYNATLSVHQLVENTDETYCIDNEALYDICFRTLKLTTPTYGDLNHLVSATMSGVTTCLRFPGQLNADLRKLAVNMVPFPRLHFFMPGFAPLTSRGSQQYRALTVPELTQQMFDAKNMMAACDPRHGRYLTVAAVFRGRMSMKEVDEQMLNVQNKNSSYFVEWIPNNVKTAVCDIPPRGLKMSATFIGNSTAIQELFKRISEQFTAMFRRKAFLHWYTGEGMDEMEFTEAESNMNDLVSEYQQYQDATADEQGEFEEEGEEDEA
In short: (§4)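 Compound added from 100× EtOH stock (1% final EtOH). Polymerization started by shift to 37 °C and followed as turbidity at OD340.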

[9] = system: Mus musculus; assay: Toxicity in human MDA-MB-231 cells xenografted nu/nu mouse assessed as weight loss at 0.25 mg/kg, ip on days 0 and 3 measured on day 7; type: organism-based; set-up: dose 0.25 mg/kg, route intraperitoneal; conditions: in vivo; in short: as §2
[10] = system: MDA-MB-231; assay: Antitumor activity against human MDA-MB-231 cells xenografted in nu/nu mouse assessed as tumor growth inhibition at 0.25 mg/kg, ip on days 0 and 3 measured on day 7; type: functional, organism-based; set-up: dose 0.25 mg/kg; in short: as §2
[11] = system: MDA-MB-231; assay: Antitumor activity against human MDA-MB-231 cells xenografted in nu/nu mouse assessed as tumor growth inhibition at 0.25 mg/kg, ip on days 0 and 3 measured after 1 week post final dose; type: functional, organism-based; set-up: dose 0.25 mg/kg; in short: as §2
[12] = system: HeLa; assay: Antiproliferative activity against human HeLa cells up to 50 uM by SRB assay; type: functional, cell-based; in short: as §1
[13] = molecular target: T1, Tubulin (Sus scrofa); assay: Binding affinity to purified porcine brain tubulin at 6 uM by turbidimetry; in short: as §4
[14] = system: MDA-MB-231; assay: Antitumor activity against human MDA-MB-231 cells xenografted in nu/nu mouse assessed as tumor growth inhibition at 0.75 mg/kg, ip on days 0, 3 and 7 measured on day 21; type: functional, organism-based; set-up: dose 0.75 mg/kg
In short: (§5)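 MDA-MB-231 fragments implanted bilaterally in female nu/nu mice; groups of 5, dosing started at mean tumor size 134 mm3. Compound given ip on days 0, 3 and 7, from a 1 mg/mL EtOH stock diluted at least 1:10 in 200 µL PBS. Tumor volume and weight measured 2-3 times weekly; 10 tumors averaged, with standard error; mice sacrificed day 21.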

[15] = system: HeLa; assay: Stabilization of microtubules in interphase human HeLa cells at 10 nM after 18 hrs by immunofluorescence microscopy; type: cell-based; in short: as §3
[16] = system: Mus musculus; assay: Toxicity in human MDA-MB-231 cells xenografted nu/nu mouse assessed as weight loss at 0.75 mg/kg, ip on days 0, 3 and 7 measured on day 17; type: organism-based; set-up: dose 0.75 mg/kg, route intraperitoneal; conditions: in vivo; in short: as §5
[17] = system: HeLa; assay: Ratio of taccalonolide B IC50 to compound IC50 for human HeLa cells by SRB assay; type: functional

CC(=O)O[C@@H]1[C@H]2[C@H]3[C@H]([C@H](OC(C)=O)[C@H](OC(C)=O)[C@]2(C)[C@H]2[C@H](C)[C@@H]4O[C@@]45OC(=O)[C@@](C)(O)[C@]5(C)[C@H]12)[C@@]1(C)[C@@H](OC(C)=O)[C@H]2O[C@H]2C[C@]1(O)C(=O)[C@@H]3O
IC50 [1]: 17.2 nM

CC(=O)O[C@H]1C[C@H]2[C@H]([C@@H]3[C@@H](O)[C@@H]4[C@H]([C@H](C)C=C5OC(=O)[C@@](C)(O)[C@@]54C)[C@]31C)[C@@H](O)C(=O)[C@H]1C[C@@H]3O[C@@H]3[C@H](OC(=O)CC(C)C)[C@@]12C
Ratio IC50 [2]: 42 | IC50 [1]: 47 nM

CC(=O)O[C@@H]1[C@H]2[C@H]3[C@H]([C@H](OC(C)=O)[C@H](OC(C)=O)[C@]2(C)[C@H]2[C@H](C)[C@@H]4O[C@@]45OC(=O)[C@@](C)(O)[C@]5(C)[C@H]12)[C@]1(C)[C@H](C[C@@H]2O[C@@H]2[C@@H]1OC(C)=O)C(=O)[C@@H]3O
Ratio IC50 [3]: 231

CC(=O)O[C@H]1C[C@H]2[C@H]([C@@H]3[C@@H](O)[C@@H]4[C@H]([C@H](C)[C@@H]5O[C@@]56OC(=O)[C@@](C)(O)[C@]46C)[C@]31C)[C@@H](O)C(=O)[C@H]1C[C@@H]3O[C@@H]3[C@H](OC(C)=O)[C@@]12C
IC50 [1]: 14.5 nM

CC(=O)O[C@@H]1[C@H]2[C@@H]3[C@@H](OC(C)=O)C(=O)[C@@]4(O)C[C@@H]5O[C@@H]5[C@H](OC(=O)CC(C)C)[C@]4(C)[C@H]3C[C@H](OC(C)=O)[C@]2(C)[C@H]2[C@H](C)[C@@H]3O[C@@]34OC(=O)[C@@](C)(O)[C@]4(C)[C@H]12
Activity [4]: Non-toxic | Activity [5]: Toxic | TGI [6]: Active | Activity [7]: Active | Activity [8]: Active | Activity [9]: 10% | TGI [10]: Active | TGI [11]: Active | IC50 [1]: 0.45 nM

CC(=O)O[C@@H]1[C@H]2[C@@H]3[C@@H](O)C(=O)[C@H]4C[C@@H]5O[C@@H]5[C@H](OC(C)=O)[C@]4(C)[C@H]3C[C@H](OC(C)=O)[C@]2(C)[C@H]2[C@H](C)[C@@H]3O[C@@]34OC(=O)[C@@](C)(O)[C@]4(C)[C@H]12
IC50 [1]: 188 nM

CC(=O)O[C@H]1[C@H]2[C@H]([C@@H]3[C@@H](O)[C@@H]4[C@H]([C@H](C)[C@@H]5O[C@@]56OC(=O)[C@@](C)(O)[C@]46C)[C@@]3(C)[C@H]1OC(C)=O)[C@@H](O)C(=O)[C@@]1(O)C[C@@H]3O[C@@H]3[C@H](OC(C)=O)[C@]21C
IC50 [1]: 8.4 nM

CC(=O)O[C@@H]1[C@H](O)[C@H]2[C@@H]3[C@@H](O)[C@@H]4[C@H]([C@H](C)C=C5OC(=O)[C@@](C)(O)[C@@]54C)[C@@]3(C)[C@@H](OC(C)=O)[C@@H](OC(C)=O)[C@@H]2[C@]2(C)[C@@H]1C[C@@H]1O[C@@H]1[C@@H]2OC(C)=O
Activity [12]: inactive

CC(=O)O[C@@H]1[C@H]2[C@@H]3[C@@H](OC(C)=O)C(=O)[C@@]4(O)C[C@@H]5O[C@@H]5[C@H](OC(C)=O)[C@]4(C)[C@H]3C[C@H](OC(C)=O)[C@]2(C)[C@H]2[C@H](C)[C@@H]3O[C@@]34OC(=O)[C@@](C)(O)[C@]4(C)[C@H]12
IC50 [1]: 29.6 nM

CC(=O)O[C@H]1C[C@H]2[C@H]([C@@H]3[C@@H](O)[C@@H]4[C@H]([C@H](C)[C@@H]5O[C@@]56OC(=O)[C@@](C)(O)[C@]46C)[C@]31C)[C@@H](O)C(=O)[C@H]1C[C@@H]3O[C@@H]3[C@H](OC(=O)CC(C)C)[C@@]12C
Activity [13]: Active | Activity [14]: inactive | Activity [15]: Active | Activity [16]: Non-toxic | IC50 [1]: 0.88 nM

CC(=O)O[C@@H]1[C@H]2[C@H]3[C@H]([C@H](OC(C)=O)[C@H](OC(C)=O)[C@]2(C)[C@H]2[C@H](C)[C@@H]4O[C@@]45OC(=O)[C@@](C)(O)[C@]5(C)[C@H]12)[C@@]1(C)[C@@H](OC(C)=O)[C@H]2O[C@H]2C[C@]1(O)C(=O)[C@@H]3OC(C)=O
IC50 [1]: 15.6 nM

CC(=O)O[C@H]1[C@H]2[C@@H]([C@@H](O)[C@@H](O)[C@H]3C[C@@H]4O[C@@H]4[C@H](OC(C)=O)[C@]23C)[C@@H]2[C@@H](O)[C@@H]3[C@H]([C@H](C)C=C4OC(=O)[C@@](C)(O)[C@@]43C)[C@@]2(C)[C@H]1OC(C)=O
Activity [12]: inactive

CC(=O)O[C@@H]1[C@H]2[C@@H]3C(=O)C(O)=C4C[C@@H]5O[C@@H]5[C@H](OC(C)=O)[C@]4(C)[C@H]3[C@H](OC(C)=O)[C@H](OC(C)=O)[C@]2(C)[C@H]2[C@H](C)[C@@H]3O[C@@]34OC(=O)[C@@](C)(O)[C@]4(C)[C@H]12
IC50 [1]: 820 nM

CC(=O)O[C@H]1C[C@H]2[C@H]([C@@H]3[C@@H](O)[C@@H]4[C@H]([C@H](C)[C@@H]5O[C@@]56OC(=O)[C@@](C)(O)[C@]46C)[C@]31C)[C@@H](O)C(=O)[C@H]1C[C@@H]3O[C@@H]3[C@H](O)[C@@]12C
IC50 [1]: 685 nM

CC(=O)O[C@@H]1[C@H]2[C@@H]3C(=O)C(O)=C4C[C@@H]5O[C@@H]5[C@H](OC(C)=O)[C@]4(C)[C@H]3[C@H](OC(C)=O)[C@H](OC(C)=O)[C@]2(C)[C@@H]2[C@@H]1[C@]1(C)C(=C[C@H]2C)OC(=O)[C@@]1(C)O
IC50 [1]: 3480 nM

CC(=O)O[C@H]1[C@H]2[C@H]([C@@H]3[C@@H](O)[C@@H]4[C@H]([C@H](C)[C@@H]5O[C@@]56OC(=O)[C@@](C)(O)[C@]46C)[C@@]3(C)[C@H]1OC(C)=O)[C@@H](O)C(=O)[C@H]1C[C@@H]3O[C@@H]3[C@H](OC(C)=O)[C@]21C
Ratio IC50 [17]: 734
